ChEMBL document CHEMBL4354873, “Rationally Designed Small-Molecule Inhibitors Targeting an Unconventional Pocket on the TLR8 Protein-Protein Interface” (J Med Chem, 2020)
Active and inactive are the calls of the source.

Legend:
Type in all cases: cell-based
[1] = molecular target: T1, Toll-like receptor 8 (Homo sapiens) (UniProt Q9NR97); experiment: Inhibition of TLR8 in human monocytes assessed as reduction in R848-induced phosphorylated IRAK4 expression measured after 2 hrs by Western blot analysis
T1 sequence (whole entry): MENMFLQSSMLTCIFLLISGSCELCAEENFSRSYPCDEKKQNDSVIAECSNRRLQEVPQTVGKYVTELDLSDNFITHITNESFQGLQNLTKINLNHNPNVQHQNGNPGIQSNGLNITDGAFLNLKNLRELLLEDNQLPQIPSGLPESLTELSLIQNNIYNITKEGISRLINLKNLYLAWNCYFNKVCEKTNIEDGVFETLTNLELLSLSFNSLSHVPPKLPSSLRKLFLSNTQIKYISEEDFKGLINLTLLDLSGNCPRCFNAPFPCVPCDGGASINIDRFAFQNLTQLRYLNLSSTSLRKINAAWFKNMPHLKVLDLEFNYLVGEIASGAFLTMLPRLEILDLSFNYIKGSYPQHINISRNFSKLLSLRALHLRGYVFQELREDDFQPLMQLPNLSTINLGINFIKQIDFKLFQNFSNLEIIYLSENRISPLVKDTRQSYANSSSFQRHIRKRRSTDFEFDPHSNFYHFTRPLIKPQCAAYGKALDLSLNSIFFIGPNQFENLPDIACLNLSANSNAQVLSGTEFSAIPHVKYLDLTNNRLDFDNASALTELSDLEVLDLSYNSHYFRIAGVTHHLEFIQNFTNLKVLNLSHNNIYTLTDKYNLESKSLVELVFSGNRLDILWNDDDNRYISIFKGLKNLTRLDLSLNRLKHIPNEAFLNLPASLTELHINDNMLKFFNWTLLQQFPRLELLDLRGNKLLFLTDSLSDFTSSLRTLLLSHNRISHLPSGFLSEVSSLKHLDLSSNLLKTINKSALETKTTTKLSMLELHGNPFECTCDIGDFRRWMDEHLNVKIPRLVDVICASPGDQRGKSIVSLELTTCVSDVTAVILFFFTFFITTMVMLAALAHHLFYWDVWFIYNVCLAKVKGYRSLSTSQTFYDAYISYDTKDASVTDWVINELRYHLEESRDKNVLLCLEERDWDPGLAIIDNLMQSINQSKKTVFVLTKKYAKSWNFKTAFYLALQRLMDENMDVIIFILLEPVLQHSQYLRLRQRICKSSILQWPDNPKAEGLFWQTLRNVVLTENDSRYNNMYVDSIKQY
Method in brief: (§1)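 Monocyte cell lines, 2 × 10⁶/well, differentiated with PMA 100 ng/mL for 24 h. After washes, cells in unsupplemented RPMI received R848 1 µg/mL with varying compound concentrations for 2 h. Nuclear/cytoplasmic fractions extracted and resolved on 10% SDS-PAGE. Blots probed for p65, TRAF3 and p-IRAK4 (1:1000); lamin A/C (nuclear) and β-actin (cytoplasmic) as loading controls.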

[2] = molecular target: T1, Toll-like receptor 8 (Homo sapiens); experiment: Inhibition of TLR8 in human monocytes assessed as reduction in R848-induced p65 nuclear translocation up to 5 uM measured after 2 hrs by Western blot analysis; method in brief: as §1
[3] = molecular target: T1, Toll-like receptor 8 (Homo sapiens); experiment: Inhibition of human TLR8 expressed in HEK-Blue cells assessed as inhibition of R848-induced TNFalpha mRNA level at 1 uM measured after 8 hrs by Trizol reagent based qRT-PCR analysis
Method in brief: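 RT-qPCR: HEK-Blue TLR8 cells seeded at 1 × 10⁶/well and grown 24 h, then switched to serum-free medium. Treated with R848 4 µg/mL ± compound 1 µM for 8 h. Total RNA extracted with TRIzol, reverse transcribed, TNF-α and IL-8 mRNA quantified. Three independent biological replicates, mean ± s.d.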

Measured: inhibition

CSc1nnc(CCCO)n1-c1cc(C)c(C)c(C)c1
active: [1] Dose-dependent effect | [2] | [3]
